Source: ChEMBL document CHEMBL1137333, “Synthesis, radiosynthesis, and biological evaluation of carbon-11 labeled 2beta-carbomethoxy-3beta-(3'-((Z)-2-haloethenyl)phenyl)nortropanes: candidate radioligands for in vivo imaging of the serotonin transporter with positron emission tomography” (J Med Chem, 2006)

Key:
Cynomolgus monkey [1] = experiment: Uptake in anesthetized cynomolgus monkey putamen after 45.0 mins; assay type: ADME, organism-based; conditions: in vivo, 0.75 h
Method in brief: (§1)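 Baseline microPET (Concorde P4) scan in anesthetized cynomolgus monkeys after injection of the carbon-11 labeled tracer, with no chase drug. Regional brain time-activity curves were followed over the scan. Tracer radiochemical purity and specific activity were determined by analytical HPLC at the time of injection.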

Cynomolgus monkey [2] = experiment: Uptake in anesthetized cynomolgus monkey medulla after 9.5 mins; assay type: ADME, organism-based, Medulla of organ; conditions: in vivo
Method in brief: (§2)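 Baseline microPET scan (P4 scanner) of anesthetized cynomolgus monkeys after injection of the carbon-11 labelled nortropane tracer. Two baseline studies were run per tracer. Radioactivity was followed over time in regional brain time-activity curves.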

Cynomolgus monkey [3] = experiment: Ratio of uptake in caudate to cerebellum of anesthetized cynomolgus monkey after 85 mins; assay type: ADME, organism-based; conditions: in vivo
Method in brief: (§3)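 Baseline microPET (Concorde P4) in anesthetized cynomolgus monkey after injection of the [11C]-labelled tracer. Regional time-activity curves were taken, and each region's uptake was divided by cerebellum uptake (low-SERT reference) at 65, 85 and 105 min postinjection.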

Cynomolgus monkey [4] = experiment: Uptake in anesthetized cynomolgus monkey medulla after 22.5 mins; assay type: ADME, organism-based, Medulla of organ; conditions: in vivo, 0.375 h; method in brief: as §2
Cynomolgus monkey [5] = experiment: Uptake in anesthetized cynomolgus monkey thalamus after 55.0 mins; assay type: ADME, organism-based; conditions: in vivo; method in brief: as §1
Cynomolgus monkey [6] = experiment: Uptake in anesthetized cynomolgus monkey medulla after 3.5 mins; assay type: ADME, organism-based, Medulla of organ; conditions: in vivo; method in brief: as §2
Cynomolgus monkey [7] = experiment: Uptake in anesthetized cynomolgus monkey frontal after 9.5 mins; assay type: ADME, organism-based, Frontal cortex; conditions: in vivo; method in brief: as §2
Cynomolgus monkey [8] = experiment: Uptake in anesthetized cynomolgus monkey midbrain after 15.5 mins; assay type: ADME, organism-based; conditions: in vivo; method in brief: as §2
Cynomolgus monkey [9] = experiment: Ratio of uptake in putamen to cerebellum of anesthetized cynomolgus monkey after 65 mins; assay type: ADME, organism-based; conditions: in vivo; method in brief: as §3
Cynomolgus monkey [10] = experiment: Uptake in anesthetized cynomolgus monkey medulla after 115.0 mins; assay type: ADME, organism-based, Medulla of organ; conditions: in vivo; method in brief: as §2
Cynomolgus monkey [11] = experiment: Ratio of uptake in thalamus to cerebellum of anesthetized cynomolgus monkey after 85 mins; assay type: ADME, organism-based; conditions: in vivo; method in brief: as §3
Cynomolgus monkey [12] = experiment: Uptake in anesthetized cynomolgus monkey midbrain after 27.5 mins; assay type: ADME, organism-based; conditions: in vivo; method in brief: as §2
Cynomolgus monkey [13] = experiment: Uptake in anesthetized cynomolgus monkey putamen after 1.5 mins; assay type: ADME, organism-based; conditions: in vivo, 0.025 h; method in brief: as §1
Cynomolgus monkey [14] = experiment: Uptake in anesthetized cynomolgus monkey thalamus after 9.5 mins; assay type: ADME, organism-based; conditions: in vivo; method in brief: as §1
Cynomolgus monkey [15] = experiment: Uptake in anesthetized cynomolgus monkey frontal after 75.0 mins; assay type: ADME, organism-based, Frontal cortex; conditions: in vivo, 1.25 h; method in brief: as §2
Cynomolgus monkey [16] = experiment: Uptake in anesthetized cynomolgus monkey cerebellum after 18.5 mins; assay type: ADME, organism-based, Macaca mulatta; conditions: rhesus monkey, in vivo
Method in brief: (§4)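 Baseline microPET (Concorde P4) regional brain time-activity curves in anesthetized cynomolgus monkey following injection of the [11C]-labelled tracer, with radioactivity followed over the scan.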

Cynomolgus monkey [17] = experiment: Uptake in anesthetized cynomolgus monkey midbrain after 45.0 mins; assay type: ADME, organism-based; conditions: in vivo, 0.75 h; method in brief: as §2
Cynomolgus monkey [18] = experiment: Uptake in anesthetized cynomolgus monkey occipital after 4.5 mins; assay type: ADME, organism-based, Occipital cortex; conditions: in vivo, 0.075 h; method in brief: as §2
Cynomolgus monkey [19] = experiment: Uptake in anesthetized cynomolgus monkey medulla after 1.5 mins; assay type: ADME, organism-based, Medulla of organ; conditions: in vivo, 0.025 h; method in brief: as §2
Cynomolgus monkey [20] = experiment: Uptake in anesthetized cynomolgus monkey thalamus after 105.0 mins; assay type: ADME, organism-based; conditions: in vivo, 1.75 h; method in brief: as §1
Cynomolgus monkey [21] = experiment: Uptake in anesthetized cynomolgus monkey caudate after 75.0 mins; assay type: ADME, organism-based, Caudate nucleus; conditions: in vivo, 1.25 h; method in brief: as §4
Cynomolgus monkey [22] = experiment: Uptake in anesthetized cynomolgus monkey pons after 85.0 mins; assay type: ADME, organism-based; conditions: in vivo; method in brief: as §1
Cynomolgus monkey [23] = experiment: Uptake in anesthetized cynomolgus monkey pons after 55.0 mins; assay type: ADME, organism-based; conditions: in vivo; method in brief: as §1
Cynomolgus monkey [24] = experiment: Uptake in anesthetized cynomolgus monkey medulla after 2.5 mins; assay type: ADME, organism-based, Medulla of organ; conditions: in vivo; method in brief: as §2
Cynomolgus monkey [25] = experiment: Uptake in anesthetized cynomolgus monkey medulla after 105.0 mins; assay type: ADME, organism-based, Medulla of organ; conditions: in vivo, 1.75 h; method in brief: as §2
Cynomolgus monkey [26] = experiment: Uptake in anesthetized cynomolgus monkey pons after 15.5 mins; assay type: ADME, organism-based; conditions: in vivo; method in brief: as §1
Cynomolgus monkey [27] = experiment: Uptake in anesthetized cynomolgus monkey medulla after 15.5 mins; assay type: ADME, organism-based, Medulla of organ; conditions: in vivo; method in brief: as §2
Cynomolgus monkey [28] = experiment: Uptake in anesthetized cynomolgus monkey thalamus after 18.5 mins; assay type: ADME, organism-based; conditions: in vivo; method in brief: as §1
Cynomolgus monkey [29] = experiment: Uptake in anesthetized cynomolgus monkey putamen after 3.5 mins; assay type: ADME, organism-based; conditions: in vivo; method in brief: as §1
Cynomolgus monkey [30] = experiment: Ratio of uptake in caudate to cerebellum of anesthetized cynomolgus monkey after 65 mins; assay type: ADME, organism-based; conditions: in vivo; method in brief: as §3
Cynomolgus monkey [31] = experiment: Uptake in anesthetized cynomolgus monkey frontal after 27.5 mins; assay type: ADME, organism-based, Frontal cortex; conditions: in vivo; method in brief: as §2
Cynomolgus monkey [32] = experiment: Ratio of uptake in occipital to cerebellum of anesthetized cynomolgus monkey after 105 mins; assay type: ADME, organism-based; conditions: in vivo, 1.75 h; method in brief: as §3
Cynomolgus monkey [33] = experiment: Uptake in anesthetized cynomolgus monkey putamen after 85.0 mins; assay type: ADME, organism-based; conditions: in vivo; method in brief: as §1
Cynomolgus monkey [34] = experiment: Ratio of uptake in occipital to cerebellum of anesthetized cynomolgus monkey after 85 mins; assay type: ADME, organism-based; conditions: in vivo; method in brief: as §3
Cynomolgus monkey [35] = experiment: Ratio of uptake in frontal to cerebellum of anesthetized cynomolgus monkey after 85 mins; assay type: ADME, organism-based; conditions: in vivo; method in brief: as §3

`[11CH3]OC(=O)[C@@H]1C2CCC(C[C@@H]1c1cccc(/C=C/Br)c1)N2` (stereo not given in full) showed a Drug uptake (Cynomolgus monkey [1]) of 7.28, a Drug uptake (Cynomolgus monkey [2]) of 5.99 and a Ratio (Cynomolgus monkey [3]) of 1.5. The Drug uptake (Cynomolgus monkey [4]) was 6.96, the Drug uptake (Cynomolgus monkey [5]) was 6.4 and the Drug uptake (Cynomolgus monkey [6]) was 2.5. For the same compound, the Drug uptake (Cynomolgus monkey [7]) was 2.85, the Drug uptake (Cynomolgus monkey [8]) was 6.32 and the Ratio (Cynomolgus monkey [9]) was 1.5. For the same compound, the Drug uptake (Cynomolgus monkey [10]) was 6.59, the Ratio (Cynomolgus monkey [11]) was 1.5 and the Drug uptake (Cynomolgus monkey [12]) was 7.01. The Drug uptake (Cynomolgus monkey [13]) was 0.3, the Drug uptake (Cynomolgus monkey [14]) was 4.3 and the Drug uptake (Cynomolgus monkey [15]) was 3.78. For the same compound, the Drug uptake (Cynomolgus monkey [16]) was 6.13, the Drug uptake (Cynomolgus monkey [17]) was 7.58 and the Drug uptake (Cynomolgus monkey [18]) was 2.14. It also gave a Drug uptake (Cynomolgus monkey [19]) of 0.4, a Drug uptake (Cynomolgus monkey [20]) of 6.47 and a Drug uptake (Cynomolgus monkey [21]) of 6.61. For the same compound, the Drug uptake (Cynomolgus monkey [22]) was 7.24, the Drug uptake (Cynomolgus monkey [23]) was 7.56 and the Drug uptake (Cynomolgus monkey [24]) was 1.32. For the same compound, the Drug uptake (Cynomolgus monkey [25]) was 6.81, the Drug uptake (Cynomolgus monkey [26]) was 5.76 and the Drug uptake (Cynomolgus monkey [27]) was 6.52. It also gave a Drug uptake (Cynomolgus monkey [28]) of 5.21, a Drug uptake (Cynomolgus monkey [29]) of 1.96 and a Ratio (Cynomolgus monkey [30]) of 1.4. It also gave a Drug uptake (Cynomolgus monkey [31]) of 3.61, a Ratio (Cynomolgus monkey [32]) of 0.9 and a Drug uptake (Cynomolgus monkey [33]) of 7.16. It also gave a Ratio (Cynomolgus monkey [34]) of 0.9 and a Ratio (Cynomolgus monkey [35]) of 1.2.
